Sampled rows, rich in hits. Any-hit rate of the full collection: about 3.9%.
CHOP UPR activ: activators of apoptotic arm of unfolded protein response (CHOP). CHO-CHOP luciferase reporter, UPR activation, luminescence; percent of tunicamycin response over DMSO baseline. activation, % at 10 µM. hit rate 0.34% among 330,000;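 active = at 10 µM dose, activation of 40% or more, normalized to positive control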
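Assay system: CHO cells with stable CHOP pathway luciferase reporter; Buffer or medium: F12 plus 10% serum; Times: 16-18 h cell attachment, then 6 h compound exposure, 37 °C; Signal: luciferase luminescence; Read-out basis: percent activation relative to tunicamycin control; Control set: tunicamycin high control, DMSO low control.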
UPR XBP1 act: activators of adaptive arm of unfolded protein response (XBP1) | CHO-XBP1 luciferase reporter, IRE1-XBP1 UPR activation, luminescence; percent of tunicamycin response, DMSO as zero | activation, % at 20 µM | hit rate 0.33% among 330,000;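 active = versus positive control, 20 µM dose yields 30% or more activation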
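Material: IRE1-XBP1 luciferase reporter CHO line / Quantity: one thousand reporter cells per well / Buffer or medium: F12 with 10% serum / Compound: 20 µM single concentration, DMSO 1% / Times: 6 h treatment, 37 °C / Detection: Steady-Glo luciferase glow luminescence, 10 min after reagent addition / Benchmarks: tunicamycin high, DMSO low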
697 NFkB inh: lowers PMA/ionomycin-induced NF-kB signal in 697 B cells; AID 435022; hit rate 0.33% among 330,000; inhibition, % at 4 µM; 697 B-cell NF-kB luciferase reporter, 16 h; in the data active = inhibition above about 35%
Gli-Sufu block: Gli-Sufu pathway antagonism; Sufu-KO-LIGHT fibroblasts, Gli luciferase reporter luminescence; AID 588413; hit rate 0.74% among 340,000; inhibition, % at 5 µM;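 active = inhibition above about 55%, limit read from the data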
Jurkat NFkB inh: inhibitors of the PMA/ionomycin-induced NF-kB reporter in Jurkat cells; PMA/ionomycin-induced NF-kB luciferase reporter, luminescence; inhibition, % at 4 µM; hit rate 0.53% among 330,000; AID 435003; in the data active = inhibition above about 50%
CHOP inh: CHOP inhibition in unfolded protein response; CHO-K1 CHOP-promoter luciferase, tunicamycin-induced, 15-18 h; inhibition, % at 10 µM; hit rate 3.8% among 220,000;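 active = compounds that reduced the stress-induced luciferase reporter signal by more than about 70% of percent inhibition, limit read from the data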
Jurkat NFkB conf: inhibitors of the PMA/ionomycin-induced NF-kB reporter in Jurkat cells, retest; shares compounds with Jurkat NFkB inh; Jurkat NF-kB luciferase, 16 h; inhibition, % at 4 µM; hit rate 27% among 2,700; AID 435020;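 active = inhibition reaching about 45% at 4 µM in either replicate, limit read from the data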
Numbers stand for hits; - = inactive; . = not tested or not shown.

SMILES	CHOP UPR activ	UPR XBP1 act	697 NFkB inh	Gli-Sufu block	Jurkat NFkB inh	CHOP inh	Jurkat NFkB conf
Cc1ccc(C(=O)C(C)OC(=O)Cn2c(C)csc2=O)cc1 (configuration not stated)	-	-	-	-	-	.	.
CCCCCCCCCCCCCCCC[n+]1ccc(C(N)=O)cc1	-	-	-	-	55.7	70.4	-
c1ccc2c(c1)oc1c(Nc3ccc4c(c3)OCCO4)ncnc12	-	-	-	-	-	-	-
Cc1ccc(-c2nnc(SCc3ccccc3F)o2)cc1	-	-	-	-	-	75	-
O=C(CSc1nnnn1-c1cccc(O)c1)NC1CC1	-	-	-	-	-	.	.
Cc1ccc(/C=N/NC(=O)c2ccc3ccccc3c2)s1	-	-	-	-	52	.	-
CCOc1ccccc1C(=O)Nc1ccc2nc(N3CCN(c4ncccn4)CC3)cc(C)c2c1	-	-	-	-	70	.	-
CCCCc1ccc(NC(=O)N2CCNC(=O)C2CC(=O)Nc2ccsc2C(=O)OC)cc1 (configuration not stated)	-	-	-	-	-	-	.
Cc1ccc(C(=O)O/N=C(\N)c2ccccn2)c(C)c1	-	-	-	73.2	76.2	.	92.2
COc1nc(Nc2nc3ccccc3c(=O)[nH]2)nc2ccc(C)cc12	-	-	-	63	81	88	-
COc1ccc(N2C(=O)CN=C2Nc2nc(C)cc(C)n2)cc1OC	-	-	-	-	-	-	.
O=C(N/N=C/c1ccc(Cl)c([N+](=O)[O-])c1)c1cnccn1	-	-	-	-	-	-	.
N#Cc1nc(COc2ccc(F)cc2)oc1N1CCN(Cc2ccccc2)CC1	-	-	-	-	-	-	.
c1ccc(CNc2nc(-c3cccs3)nc3ccccc23)nc1	-	-	-	-	-	-	.
COc1cccc(CN2CC(C(=O)NCCn3ccc(C)n3)CCC2=O)c1 (configuration not stated)	-	-	-	-	-	.	.
CCOC(=O)N1CCC(NC(=O)CSCc2nc(-c3ccc(OCC)cc3)oc2C)CC1	-	-	-	-	-	.	.
C#CCOc1ccc(/C=C2/C(=O)ON=C2C)cc1Cl	-	-	-	-	-	.	.
CC(=O)C[C@@H](O)CC(=O)[C@@H]1OC(=O)[C@@H](C)CCCCc2ccccc21	-	-	-	-	-	.	.
CCOC(=O)C1=C(C)NC(SC)=C(C#N)C1CC(C)C (configuration not stated)	-	-	-	-	57	-	-
O=C(COc1ccc2ccccc2c1Br)Nc1ccncc1	-	-	-	-	56	.	-
CCSC(=O)N1c2ccc(OC)cc2C=CC1C#N (configuration not stated)	.	.	.	-	.	.	.
CC(C)(C)NC(=O)NC(=O)COC(=O)COc1ccc(Cl)cc1Cl	-	-	-	-	-	-	.
C[C@@H]1CCC(=O)N(CC[C@H](Sc2ccccc2)c2ccccc2)CC1	-	-	-	-	-	.	.
Cc1cc(C)nc(NC(=O)c2ccc(C)c([N+](=O)[O-])c2)n1	-	-	-	-	-	-	.
O=C(/C=C/c1ccc(Cl)c(Cl)c1)NC1=NCCS1	-	-	-	-	-	-	.
SMILES	CHOP UPR activ	UPR XBP1 act	697 NFkB inh	Gli-Sufu block	Jurkat NFkB inh	CHOP inh	Jurkat NFkB conf
CCOC(=O)CNC(=O)c1c(C)nn(C)c1Cl	-	-	-	-	-	-	.
O=C1CCCc2ccccc2N1Cc1ccc(F)cc1	-	-	-	-	-	-	.
O=C(NC(=S)Nc1ccc(N2CCCCC2)cc1)c1cccs1	-	-	-	-	-	-	-
CCOc1ccc(N(CC(=O)N/N=C/c2ccccn2)S(=O)(=O)c2ccc(Cl)cc2)cc1	-	-	-	-	-	.	.
O=C(Nc1ccc2oc(-c3ccncc3)nc2c1)c1cccs1	-	-	-	-	-	-	.
COc1cc(CC(=O)OCC(=O)c2ccc3c(c2)OCCO3)cc(OC)c1OC	-	-	-	-	61	-	-
COc1cccc(C(=O)Nc2ccc(N3CCN(C(=O)c4cccs4)CC3)cc2)c1	-	-	-	-	51.9	.	-
CN(C(=O)COC(=O)C1CCN(S(=O)(=O)c2ccc3c(c2)OCCO3)CC1)C1CCCCC1	-	-	-	-	-	.	.
Cc1cc(NC(=O)CSc2nc3ccccc3c(=O)n2C2CCCC2)no1	-	-	-	-	64.2	.	51.3
O=C(Nc1ccccn1)c1ccc([N+](=O)[O-])cc1Cl	-	-	-	-	-	-	.
CSc1nc2ccccc2cc1/C=C(\C#N)c1cccc(Cl)c1	-	-	-	-	54	-	-
Cc1cccn2c(=O)c3cc(C(=O)NC4CCCC4)n(C)c3nc12	-	-	-	-	51	.	-
COc1ccccc1N1CCN(C(=O)NCc2ccc(Cl)cc2)CC1	-	-	-	-	-	.	.
Cc1noc(NS(=O)(=O)c2ccc(NC(=O)c3cc4ccccc4o3)cc2)c1C	-	-	-	-	-	.	.
Oc1ccc(C=Nc2ccccc2-c2nc3ccccc3[nH]2)c(O)c1	-	-	-	-	-	-	.
COc1ccc2nc(NC(=O)c3ccc([N+](=O)[O-])o3)sc2c1	-	-	-	-	-	.	.
OC(CN1CCN(c2cccc(Cl)c2)CC1)c1ccccc1 (configuration not stated)	-	-	-	-	-	.	.
CCOC(=O)c1cc2c(s1)-c1ccccc1CC2	-	-	-	-	-	-	.
CC(C)(C)OC(=O)NCc1ccc(NC(=O)c2nc[nH]c2C(=O)NCCNC(=O)c2[nH]cnc2C(=O)Nc2ccc(CNC(=O)OC(C)(C)C)cc2)cc1	-	-	-	-	62	.	-
O=C(NCCCN1CCCC1=O)Nc1ccc(Br)cc1Cl	-	-	-	-	-	.	.
COc1ccc(C(=O)NCCCOc2cccnc2)cc1OC1CCN(C(C)=O)CC1	-	-	-	-	-	.	.
O=C(c1ccc(F)cc1)C1CCN(C(=O)c2ccccc2F)CC1	-	-	-	-	-	.	.

High-throughput results deposited in PubChem BioAssay by several laboratories.
